For 33 compounds, Relative potency, Decrease and dP/dt results are on record in ChEMBL document CHEMBL1123993, “2(1H)-quinolinones with cardiac stimulant activity. 1. Synthesis and biological activities of (six-membered heteroaryl)-substituted derivatives” (1988).

For test [1], the system named is Canis familiaris. Kind of test: Percentage increase in dP/dt maximum observed with 4-[4-[2-(1,1-dioxo-2-isothiazolidinyl)-ethyl]-[…] (50 ug/Kg) in dog. The format is functional, Canis lupus familiaris. In short, it runs like this: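 Standard quinazoline inotrope given iv at 50 µg/kg to anesthetized dogs before each test compound. Left ventricular pressure recorded by Millar catheter via the carotid artery and differentiated to dP/dt max. Response expressed as % increase in dP/dt max; individual values taken from a typical test run.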

In test [2] the test system is Canis familiaris. Kind of test: Decrease in QA interval in Conscious dog(n=4) 3h after a dose of 1 mg/kg was administered per orally.
Test [3] has as its system Canis familiaris. Briefly: Inotropic activity measured as % increase in dP/dt maximum in Anesthetized dog at the dose of 50 ug/Kg administered intravenously. The format is functional, Canis lupus familiaris. In short, it runs like this: (§1)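 Anesthetized dogs. LVP recorded via Millar catheter passed into the left ventricle through the carotid artery, differentiated to dP/dt max. After 0.75 h equilibration, compound given iv in 0.9% saline 0.5 h after a standard quinazoline inotrope (50 µg/kg). Cycle repeated once control levels returned, at least 0.5 h between doses. Reported as % increase in dP/dt max; relative potency normalised by dose to the standard in the same dog.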

The subject of test [4] is Canis familiaris. Briefly: Decrease in QA interval in Conscious dog (n=4) 1 hr after a dose of 1 mg / Kg was administered per orally. The format is functional, Canis lupus familiaris. On the set-up: unit not given beside the values. In short, it runs like this: (§2)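 Conscious dogs (n = 4) given test substance as a solution by oral gavage. QA interval (ms from ECG R wave to arterial pressure pulse upstroke) recorded by computer every 0.16 h, from 0.5 h predose to 4 h postdose. Each time-point value is the mean of six consecutive 8-s sets. Reported as decrease from mean predose control.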

In test [5] the test system is Canis familiaris. Briefly: Decrease in QA interval in Conscious dog(n=4) 3h after a dose of 1 ug/kg was administered per orally. The format is functional, Canis lupus familiaris. The settings on record: in the assay text read “1 mg/kg” for “1 ug/kg”. Summed up:
as §2

In test [6] the test system is Canis familiaris. Kind of test: Inotropic activity measured as % increase in dP/dt maximum in Anesthetized dog at the dose of 250 ug/Kg administered intravenously. The format is functional, Canis lupus familiaris. Summed up:
as §1

For test [7], the system named is Canis familiaris. Kind of test: Decrease in QA interval in Conscious dog (n=4) 3h after a dose of 1 ug/Kg was administered per orally. The format is functional, Canis lupus familiaris. The settings on record: in the assay text read “1 mg/Kg” for “1 ug/Kg”. In short, it runs like this:
as §2

The subject of test [8] is Canis familiaris. Kind of test: Decrease in QA interval in Conscious dog (n=4) 1 hr after a dose of 1 mg/Kg was administered per orally.
Test [9] has as its system Canis familiaris. Briefly: Inotropic activity measured as % increase in dP/dt maximum in Anesthetized dog at the dose of 12.5 ug/Kg administered intravenously. The format is functional, Canis lupus familiaris. Summed up:
as §1

In test [10] the test system is Canis familiaris. Briefly: Decrease in QA interval in Conscious dog (n=4) 1 hr after a dose of 0.5 mg / Kg was administered per orally. The format is functional, Canis lupus familiaris. In short, it runs like this: as §2
In test [11] the test system is Canis familiaris. Briefly: Decrease in QA interval in Conscious dog(n=4) 3h after a dose of 1 mg/Kg was administered per orally. The format is functional, Canis lupus familiaris. Summed up: as §2
For test [12], the system named is Canis familiaris. Briefly: Decrease in QA interval in Conscious dog(n=4) 3h after a dose of 2 mg/Kg was administered per orally. The format is functional, Canis lupus familiaris. In short, it runs like this:
as §2

Test [13] deals with Canis familiaris. Briefly: Decrease in QA interval in Conscious dog (n=4) 1 hr after a dose of 2 mg/Kg was administered per orally. The format is functional, Canis lupus familiaris. Summed up: as §2
For test [14], the system named is Canis familiaris. Briefly: Decrease in QA interval in Conscious dog (n=4) 3h after a dose of 0.25 mg/Kg was administered per orally. The format is functional, Canis lupus familiaris. Summed up:
as §2

Test [15] has as its system Canis familiaris. Briefly: Inotropic activity measured as % increase in dP/dt maximum in Anesthetized dog at the dose of 25 ug/Kg administered intravenously. The format is functional, Canis lupus familiaris. Summed up:
as §1

The subject of test [16] is Canis familiaris. Kind of test: Decrease in QA interval in Conscious dog (n=4) 1 hr after a dose of 0.25 mg/Kg was administered per orally. The format is functional, Canis lupus familiaris. In short, it runs like this: as §2

On to `Oc1ccc2cc(-c3cncnc3)ccc2n1`, for which the Relative potency in test [1] is listed as 1.1. Further, the Decrease in test [2] is reported as 1; in [4], 3. The dP/dt in [3] was 44%.
Consider `CSc1cc(-c2ccc(C)nc2C)cc2ccc(O)nc12`, for which the Relative potency in test [1] was found to be 0.5. The dP/dt in test [3] amounted to 20.
The matching figures for `Cc1ccncc1-c1ccc2nc(O)ccc2c1`: 1.3 and 21%.
In the same order, the values of `Oc1ccc2ccc(-c3cccnc3)cc2n1` are 0.2 and 6%.
On to `COc1ccc(-c2ccc3nc(O)ccc3c2)cn1`, for which the Relative potency in test [1] turned out to be 0.3. Also, the dP/dt in test [3] was 11%.
In the same order, the values of `CCc1cc(-c2ccc(C)nc2C)cc2ccc(O)nc12` are 1 and 35%.
In the same order, the values of `Cc1ccc(-c2cc(C(C)C)c3nc(O)ccc3c2)c(C)n1` are 0.4 and 16%.
Regarding `Oc1ccc2cc(-c3ncccn3)ccc2n1`, in [1], the Relative potency stood at 0.7. The dP/dt in [3] is recorded as 28%. For the same compound, the Decrease in test [5] and in [4] was 4 in each case.
Regarding `Cc1ccc(-c2cc(Br)c3nc(O)ccc3c2)c(C)n1`, the Relative potency in [1] is 0.7. In addition, in [3], the dP/dt was 41%.
In test [1], `Cc1ccc(-c2ccc3c(c2)CCC(=O)N3)c(C)n1` displayed a Relative potency of 0.8. Further, in test [3], the dP/dt is 32%.
In the same order, the values of `COc1cc(-c2ccc(C)nc2C)cc2ccc(O)nc12` are 0.4 and 11%.
In turn, `Cc1cc2nc(O)ccc2cc1-c1cccnc1` showed a Relative potency in test [1] of 0.2. The compound also registered a dP/dt in test [6] of 51%.
As for `O=[N+]([O-])c1cc2cc(-c3cccnc3)ccc2nc1O`, the Relative potency in [1] was 0.6. Besides, the dP/dt in test [3] is given as 39%.
As to `O=C1CCc2cc(-c3cccnc3)ccc2N1`, the Relative potency in test [1] is recorded as 1.1. In addition, the Decrease in [7] was 7; in test [8], 10. Further, the dP/dt in [3] turned out to be 41%.
`Cc1cc(-c2cccnc2)cc2ccc(O)nc12`: in [1], the Relative potency worked out at 9. This compound also had a dP/dt in test [9] of 112%. Further, the Decrease in test [10] is on record as 16; in test [5], 20.
`Cc1ccc(-c2cc(C)c3nc(O)ccc3c2)c(C)n1` registered a Relative potency in test [1] of 4.3. Moreover, the dP/dt in test [9] worked out at 43%. The Decrease in test [2] came out at 19; in test [4], 21.
For the compound `Oc1ccc2c(-c3cccnc3)cccc2n1`, the Relative potency in test [1] was 0.9. This compound also gave a dP/dt in test [3] of 44%. The results for the Decrease in test [5] and in test [4] were 4 and 9, respectively.
`Cc1cc(O)nc2ccc(-c3cccnc3)cc12` had a Relative potency in test [1] of 0.7. The compound also displayed a dP/dt in test [3] of 39%.
For `Nc1cc2cc(-c3cccnc3)ccc2nc1O`, in test [1], the Relative potency is 0.9. In addition, in [3], the dP/dt is recorded as 63%.
The matching figures for `Cc1ccc(-c2ccc3nc(O)ccc3c2)cn1`: 1.3 and 46%.
In turn, `Oc1ccc2cc(-c3ccncn3)ccc2n1` came in with a Relative potency in test [1] of 1.2. The dP/dt in test [3] stood at 38%. Besides, the figures for the Decrease in test [5] and in test [4] were 2 and 6, respectively.
In the same order, the values of `Cc1ccc(-c2ccc3nc(O)ccc3c2)c(C)n1` are 1.4, 37%, 5 and 6.
As for `Nc1ccc(-c2ccc3nc(O)ccc3c2)cn1`, the Relative potency in [1] is given as 0.8. In [3], this compound gave a dP/dt of 30%.
The matching figures for `Cc1ncccc1-c1ccc2nc(O)ccc2c1`: 1.7 and 74%.
`Oc1ccc2cc(-c3ccncc3)ccc2n1` showed a Relative potency in [1] of 0.9. Further, the results for the Decrease in test [11] and in test [4] were 8 and 13, respectively. The compound also returned a dP/dt in test [3] of 51%.
In [1], `Oc1ccc2cc(-c3cccnn3)ccc2n1` gave a Relative potency of 0.7. The dP/dt in [3] amounted to 32%. Further, the Decrease in test [5] is recorded as 5; in [4], 8.
`Cc1ccc(-c2cc(O)c3nc(O)ccc3c2)c(C)n1`: in test [1], the Relative potency is listed as less than 0.1. In test [3], this compound displayed a dP/dt of 19%.
In test [1], `Oc1ccc2cc(-c3ccnnc3)ccc2n1` returned a Relative potency of 1.3. This compound also yielded a dP/dt in test [3] of 43%.
The compound `N#Cc1cc2cc(-c3cccnc3)ccc2nc1O` yielded a Relative potency in test [1] of 0.9. The compound further yielded a dP/dt in [3] of 46%.
With `Oc1ccc2cc(-c3ccccn3)ccc2n1`, the Relative potency in test [1] is 0.3. The Decrease is 1 in test [12] and 2 in test [13]. For the same compound, in [6], the dP/dt is listed as 62%.
Take `Oc1ccc2cc(-c3cccnc3)ccc2n1`: the Relative potency in test [1] was 1.3. For the same compound, the results for the Decrease in [11] and in test [4] were 7 and 14, respectively. The same compound showed a dP/dt in [3] of 54%.
As for `CSc1ccc(C(=O)c2[nH]c(=O)[nH]c2C)cc1` [ENOXIMONE], the Relative potency in test [1] is 0.013. The same compound had a dP/dt in [6] of 32%.
As for `Cc1[nH]c(=O)c(C#N)cc1-c1ccncc1` [MILRINONE], the Relative potency in test [1] was found to be 1.6. Moreover, the Decrease in test [14] is 7; in [16], 13. The compound also returned a dP/dt in [15] of 46%.
